# What was measured:
# Conditions in all cases: stereoisomer not certain
# UniProt Q8VFP5 = molecular target: T1, UniProt Q8VFP5
# T1 sequence (whole entry): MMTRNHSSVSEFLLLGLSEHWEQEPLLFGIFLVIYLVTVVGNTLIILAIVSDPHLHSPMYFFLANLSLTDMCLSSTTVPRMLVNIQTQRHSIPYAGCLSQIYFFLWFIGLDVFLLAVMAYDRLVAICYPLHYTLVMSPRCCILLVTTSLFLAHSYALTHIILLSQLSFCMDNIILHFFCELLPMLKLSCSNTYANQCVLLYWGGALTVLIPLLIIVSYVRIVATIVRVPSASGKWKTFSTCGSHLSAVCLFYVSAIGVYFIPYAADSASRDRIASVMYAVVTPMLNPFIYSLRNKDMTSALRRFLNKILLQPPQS
# How it was run: (§1)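 Whether a receptor–molecule pair is responsive (active) rests on the original authors' judgment that its measured signal was statistically different from baseline. Pairs without that judgment are non-responsive (inactive). Sources used varied assay methods, commonly transient luciferase assays in mammalian cell lines.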
# UniProt Q8VG01 = molecular target: T2, UniProt Q8VG01
# T2 sequence (whole entry): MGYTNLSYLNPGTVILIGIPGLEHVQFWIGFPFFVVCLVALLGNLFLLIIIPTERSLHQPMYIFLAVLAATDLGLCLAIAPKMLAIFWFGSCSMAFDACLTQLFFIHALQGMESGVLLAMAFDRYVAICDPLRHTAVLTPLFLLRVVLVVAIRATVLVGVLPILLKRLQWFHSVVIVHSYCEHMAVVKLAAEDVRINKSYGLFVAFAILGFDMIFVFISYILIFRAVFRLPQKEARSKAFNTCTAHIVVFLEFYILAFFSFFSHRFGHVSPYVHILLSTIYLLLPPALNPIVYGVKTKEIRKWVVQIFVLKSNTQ
# How it was run: as §1
# UniProt Q8VG27 = molecular target: T3, UniProt Q8VG27
# T3 sequence (whole entry): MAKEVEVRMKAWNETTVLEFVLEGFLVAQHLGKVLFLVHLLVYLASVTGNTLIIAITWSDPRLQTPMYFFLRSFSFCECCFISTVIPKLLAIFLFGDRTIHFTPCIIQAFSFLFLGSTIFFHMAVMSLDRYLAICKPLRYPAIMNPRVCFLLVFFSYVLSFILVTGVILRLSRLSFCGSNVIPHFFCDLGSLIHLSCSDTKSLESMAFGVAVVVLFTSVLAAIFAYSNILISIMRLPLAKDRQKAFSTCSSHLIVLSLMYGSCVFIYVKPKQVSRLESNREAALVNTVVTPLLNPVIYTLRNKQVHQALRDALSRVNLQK
# How it was run: as §1
# UniProt Q8VG53 = molecular target: T4, UniProt Q8VG53
# T4 sequence (whole entry): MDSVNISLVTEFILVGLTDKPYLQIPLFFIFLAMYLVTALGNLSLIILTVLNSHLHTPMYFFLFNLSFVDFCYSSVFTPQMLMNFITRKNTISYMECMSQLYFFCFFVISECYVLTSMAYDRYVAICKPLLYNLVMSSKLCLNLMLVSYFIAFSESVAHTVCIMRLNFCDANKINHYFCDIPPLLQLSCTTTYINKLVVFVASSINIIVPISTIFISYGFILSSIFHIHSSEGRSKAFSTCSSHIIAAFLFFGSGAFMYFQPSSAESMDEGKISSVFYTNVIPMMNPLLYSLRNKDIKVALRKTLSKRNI
# How it was run: as §1
# UniProt Q8VG64 = molecular target: T5, UniProt Q8VG64
# T5 sequence (whole entry): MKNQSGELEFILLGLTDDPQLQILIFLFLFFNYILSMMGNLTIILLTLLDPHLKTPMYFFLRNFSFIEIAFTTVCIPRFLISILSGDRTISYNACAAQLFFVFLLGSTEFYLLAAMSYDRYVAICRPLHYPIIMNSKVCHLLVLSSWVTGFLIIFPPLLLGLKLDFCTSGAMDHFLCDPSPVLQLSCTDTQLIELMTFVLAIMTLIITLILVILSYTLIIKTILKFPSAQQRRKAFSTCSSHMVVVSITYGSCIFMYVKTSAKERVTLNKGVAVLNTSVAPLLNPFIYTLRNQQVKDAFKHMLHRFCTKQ
# How it was run: as §1
# UniProt Q8VGB9 = molecular target: T6, UniProt Q8VGB9
# T6 sequence (whole entry): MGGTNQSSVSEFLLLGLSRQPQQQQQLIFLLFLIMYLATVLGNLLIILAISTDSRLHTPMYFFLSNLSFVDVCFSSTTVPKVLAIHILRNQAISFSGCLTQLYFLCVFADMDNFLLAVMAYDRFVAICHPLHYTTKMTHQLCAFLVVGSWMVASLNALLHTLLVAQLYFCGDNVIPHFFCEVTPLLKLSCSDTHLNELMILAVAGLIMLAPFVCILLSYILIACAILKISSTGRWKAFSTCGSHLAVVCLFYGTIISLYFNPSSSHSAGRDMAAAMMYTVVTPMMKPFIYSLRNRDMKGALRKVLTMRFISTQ
# How it was run: as §1
# UniProt Q8VG28 = molecular target: UniProt Q8VG28
# Chain of UniProt Q8VG28 (Q8VG28 as listed by the source): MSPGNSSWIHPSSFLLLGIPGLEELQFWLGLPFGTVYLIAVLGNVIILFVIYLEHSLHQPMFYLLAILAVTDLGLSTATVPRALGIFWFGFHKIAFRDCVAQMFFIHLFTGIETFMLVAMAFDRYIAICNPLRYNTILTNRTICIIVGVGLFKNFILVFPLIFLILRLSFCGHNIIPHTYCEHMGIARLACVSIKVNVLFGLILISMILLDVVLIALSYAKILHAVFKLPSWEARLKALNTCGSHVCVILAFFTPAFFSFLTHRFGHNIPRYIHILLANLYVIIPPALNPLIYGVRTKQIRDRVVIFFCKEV
# How it was run: as §1
# UniProt Q8VFV2 = molecular target: UniProt Q8VFV2
# Chain of UniProt Q8VFV2 (Q8VFV2 as listed by the source): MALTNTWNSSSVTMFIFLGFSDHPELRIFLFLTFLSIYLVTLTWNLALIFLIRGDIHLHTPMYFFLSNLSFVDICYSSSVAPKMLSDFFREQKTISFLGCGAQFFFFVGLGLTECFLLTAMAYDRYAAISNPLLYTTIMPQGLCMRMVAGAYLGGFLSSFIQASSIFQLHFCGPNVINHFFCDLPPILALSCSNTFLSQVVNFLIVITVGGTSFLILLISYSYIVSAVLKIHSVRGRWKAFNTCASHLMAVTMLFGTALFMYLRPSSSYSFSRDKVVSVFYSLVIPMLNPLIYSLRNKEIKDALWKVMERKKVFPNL
# How it was run: as §1
# UniProt Q8VFV3 = molecular target: UniProt Q8VFV3
# Chain of UniProt Q8VFV3 (Q8VFV3 as listed by the source): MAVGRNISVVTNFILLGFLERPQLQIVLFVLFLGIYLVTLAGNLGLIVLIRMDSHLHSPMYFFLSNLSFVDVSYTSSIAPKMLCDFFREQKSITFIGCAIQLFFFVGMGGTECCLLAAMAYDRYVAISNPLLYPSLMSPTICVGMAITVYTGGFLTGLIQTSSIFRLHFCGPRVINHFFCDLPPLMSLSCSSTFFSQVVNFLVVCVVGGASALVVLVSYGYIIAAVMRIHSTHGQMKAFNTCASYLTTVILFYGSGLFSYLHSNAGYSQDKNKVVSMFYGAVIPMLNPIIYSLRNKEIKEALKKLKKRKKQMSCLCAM
# How it was run: as §1
# UniProt Q8VFV8 = molecular target: UniProt Q8VFV8
# Chain of UniProt Q8VFV8 (Q8VFV8 as listed by the source): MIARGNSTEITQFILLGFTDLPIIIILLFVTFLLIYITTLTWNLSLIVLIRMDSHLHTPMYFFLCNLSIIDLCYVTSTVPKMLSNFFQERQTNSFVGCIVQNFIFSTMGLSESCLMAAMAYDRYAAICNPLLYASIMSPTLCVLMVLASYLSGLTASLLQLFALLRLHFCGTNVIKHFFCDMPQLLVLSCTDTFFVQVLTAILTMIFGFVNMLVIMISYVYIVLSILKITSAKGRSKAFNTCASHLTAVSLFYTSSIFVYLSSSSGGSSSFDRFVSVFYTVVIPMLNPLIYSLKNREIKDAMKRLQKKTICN
# How it was run: as §1
# UniProt Q8VFW7 = molecular target: UniProt Q8VFW7
# Chain of UniProt Q8VFW7 (Q8VFW7 as listed by the source): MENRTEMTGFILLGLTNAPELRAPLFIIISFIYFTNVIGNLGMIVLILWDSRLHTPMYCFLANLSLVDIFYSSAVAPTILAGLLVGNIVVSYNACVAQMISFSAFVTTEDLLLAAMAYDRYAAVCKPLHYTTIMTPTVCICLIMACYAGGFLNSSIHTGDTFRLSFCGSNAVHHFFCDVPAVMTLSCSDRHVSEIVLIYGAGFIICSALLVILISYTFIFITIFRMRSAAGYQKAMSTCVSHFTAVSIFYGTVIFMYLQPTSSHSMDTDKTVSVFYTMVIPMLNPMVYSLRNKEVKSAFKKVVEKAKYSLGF
# How it was run: as §1
# UniProt Q8VG74 = molecular target: UniProt Q8VG74
# Chain of UniProt Q8VG74 (Q8VG74 as listed by the source): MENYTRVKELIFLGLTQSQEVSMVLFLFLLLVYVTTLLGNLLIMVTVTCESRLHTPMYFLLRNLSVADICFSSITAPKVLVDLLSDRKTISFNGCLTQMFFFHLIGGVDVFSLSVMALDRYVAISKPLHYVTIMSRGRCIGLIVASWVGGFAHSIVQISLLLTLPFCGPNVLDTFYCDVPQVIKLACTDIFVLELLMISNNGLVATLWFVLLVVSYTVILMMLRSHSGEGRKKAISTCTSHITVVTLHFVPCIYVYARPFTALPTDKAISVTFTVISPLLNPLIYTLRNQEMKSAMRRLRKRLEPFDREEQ
# How it was run: as §1
# UniProt Q8VGA9 = molecular target: UniProt Q8VGA9
# Chain of UniProt Q8VGA9 (Q8VGA9 as listed by the source): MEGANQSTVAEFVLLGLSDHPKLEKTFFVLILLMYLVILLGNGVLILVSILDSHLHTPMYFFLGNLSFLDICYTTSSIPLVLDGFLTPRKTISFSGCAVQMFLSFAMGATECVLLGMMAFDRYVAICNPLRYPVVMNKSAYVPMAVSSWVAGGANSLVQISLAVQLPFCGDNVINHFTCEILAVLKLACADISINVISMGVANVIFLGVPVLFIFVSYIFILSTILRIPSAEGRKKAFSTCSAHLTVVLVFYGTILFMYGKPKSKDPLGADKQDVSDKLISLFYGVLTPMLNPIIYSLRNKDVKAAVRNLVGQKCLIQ
# How it was run: as §1
# UniProt Q8VFZ6 = molecular target: T7, UniProt Q8VFZ6
# T7 sequence (whole entry): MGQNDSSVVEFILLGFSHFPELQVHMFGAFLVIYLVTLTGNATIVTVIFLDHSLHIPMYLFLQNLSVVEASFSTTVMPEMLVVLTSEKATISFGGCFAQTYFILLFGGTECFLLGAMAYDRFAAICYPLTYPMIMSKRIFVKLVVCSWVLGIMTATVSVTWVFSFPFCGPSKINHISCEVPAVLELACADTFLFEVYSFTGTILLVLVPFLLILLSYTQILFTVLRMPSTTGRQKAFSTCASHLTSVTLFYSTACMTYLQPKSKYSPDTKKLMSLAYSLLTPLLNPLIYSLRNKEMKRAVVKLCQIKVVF
# How it was run: as §1
# UniProt Q8VG22 = molecular target: T8, UniProt Q8VG22
# T8 sequence (whole entry): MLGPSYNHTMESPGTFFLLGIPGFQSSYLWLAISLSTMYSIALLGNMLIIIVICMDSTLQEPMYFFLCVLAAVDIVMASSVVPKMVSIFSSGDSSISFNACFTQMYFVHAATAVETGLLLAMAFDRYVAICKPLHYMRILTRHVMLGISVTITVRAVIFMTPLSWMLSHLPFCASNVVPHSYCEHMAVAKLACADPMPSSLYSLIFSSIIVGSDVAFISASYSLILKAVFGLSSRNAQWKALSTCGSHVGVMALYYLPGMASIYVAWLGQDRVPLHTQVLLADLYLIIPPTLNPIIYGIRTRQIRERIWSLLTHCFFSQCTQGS
# How it was run: as §1
# UniProt Q8VG26 = molecular target: UniProt Q8VG26
# Chain of UniProt Q8VG26 (Q8VG26 as listed by the source): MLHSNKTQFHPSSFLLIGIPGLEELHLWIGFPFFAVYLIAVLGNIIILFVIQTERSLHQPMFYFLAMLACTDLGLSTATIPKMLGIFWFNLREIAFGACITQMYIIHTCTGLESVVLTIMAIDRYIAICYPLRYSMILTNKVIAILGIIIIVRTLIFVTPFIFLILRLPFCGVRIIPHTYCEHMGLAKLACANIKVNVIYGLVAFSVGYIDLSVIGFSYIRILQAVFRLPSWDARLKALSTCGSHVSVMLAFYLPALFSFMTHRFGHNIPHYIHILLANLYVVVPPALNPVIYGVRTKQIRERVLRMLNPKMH
# How it was run: as §1
# UniProt Q8VG49 = molecular target: T9, UniProt Q8VG49
# T9 sequence (whole entry): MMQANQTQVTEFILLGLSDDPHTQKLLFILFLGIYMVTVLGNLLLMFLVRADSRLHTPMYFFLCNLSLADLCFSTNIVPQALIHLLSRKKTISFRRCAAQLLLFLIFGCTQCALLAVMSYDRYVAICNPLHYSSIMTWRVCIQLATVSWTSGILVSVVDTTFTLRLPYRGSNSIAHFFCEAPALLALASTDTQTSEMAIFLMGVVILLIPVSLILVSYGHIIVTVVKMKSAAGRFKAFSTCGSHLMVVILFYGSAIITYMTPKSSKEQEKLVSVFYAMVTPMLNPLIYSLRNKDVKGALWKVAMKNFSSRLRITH
# How it was run: as §1
# UniProt Q8VG77 = molecular target: T10, UniProt Q8VG77
# T10 sequence (whole entry): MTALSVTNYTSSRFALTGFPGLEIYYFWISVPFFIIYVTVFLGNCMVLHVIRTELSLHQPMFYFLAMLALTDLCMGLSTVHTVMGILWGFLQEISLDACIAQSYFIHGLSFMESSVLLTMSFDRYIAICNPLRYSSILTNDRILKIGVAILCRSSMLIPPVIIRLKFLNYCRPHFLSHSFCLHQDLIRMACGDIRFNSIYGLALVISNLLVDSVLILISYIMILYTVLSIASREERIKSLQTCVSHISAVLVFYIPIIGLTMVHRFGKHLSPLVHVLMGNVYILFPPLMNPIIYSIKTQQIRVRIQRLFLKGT
# How it was run: as §1
# UniProt Q8VG96 = molecular target: T11, UniProt Q8VG96
# T11 sequence (whole entry): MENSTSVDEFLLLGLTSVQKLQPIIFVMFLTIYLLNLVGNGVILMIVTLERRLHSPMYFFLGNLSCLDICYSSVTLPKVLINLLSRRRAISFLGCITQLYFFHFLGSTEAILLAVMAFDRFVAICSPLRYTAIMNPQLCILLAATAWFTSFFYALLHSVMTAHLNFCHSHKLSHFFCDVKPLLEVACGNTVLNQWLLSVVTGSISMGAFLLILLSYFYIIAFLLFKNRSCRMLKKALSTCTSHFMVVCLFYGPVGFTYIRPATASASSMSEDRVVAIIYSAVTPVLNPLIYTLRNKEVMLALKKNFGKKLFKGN
# How it was run: as §1
# 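Further: active if original authors judged signal statistically different from baseline.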
smiles,measurement,setting,value
CC1(C)CC(=O)CC(=O)C1,odorant receptor agonist call,UniProt Q8VFP5,inactive
same,odorant receptor agonist call,UniProt Q8VG01,inactive
same,odorant receptor agonist call,UniProt Q8VG27,inactive
same,odorant receptor agonist call,UniProt Q8VG53,inactive
same,odorant receptor agonist call,UniProt Q8VG64,inactive
same,odorant receptor agonist call,UniProt Q8VGB9,inactive
CCC=CCCC=CC=O,odorant receptor agonist call,UniProt Q8VFP5,inactive
same,odorant receptor agonist call,UniProt Q8VG01,inactive
same,odorant receptor agonist call,UniProt Q8VG27,inactive
same,odorant receptor agonist call,UniProt Q8VG53,inactive
same,odorant receptor agonist call,UniProt Q8VG64,inactive
same,odorant receptor agonist call,UniProt Q8VGB9,inactive
O=C([O-])CCCCC(=O)[O-].[H+].[H+],odorant receptor agonist call,UniProt Q8VG28,inactive
CC1CCCCCCCCCCCCC(=O)C1 (stereo not drawn),odorant receptor agonist call,UniProt Q8VFV2,inactive
same,odorant receptor agonist call,UniProt Q8VFV3,inactive
same,odorant receptor agonist call,UniProt Q8VFV8,inactive
same,odorant receptor agonist call,UniProt Q8VFW7,inactive
same,odorant receptor agonist call,UniProt Q8VG74,inactive
same,odorant receptor agonist call,UniProt Q8VGA9,inactive
CCC=CCCCCC=O,odorant receptor agonist call,UniProt Q8VFP5,inactive
same,odorant receptor agonist call,UniProt Q8VG01,active
same,odorant receptor agonist call,UniProt Q8VG27,inactive
same,odorant receptor agonist call,UniProt Q8VG53,inactive
same,odorant receptor agonist call,UniProt Q8VG64,inactive
same,odorant receptor agonist call,UniProt Q8VGB9,inactive
COc1nccnc1C,odorant receptor agonist call,UniProt Q8VFP5,inactive
same,odorant receptor agonist call,UniProt Q8VG01,inactive
same,odorant receptor agonist call,UniProt Q8VG27,inactive
same,odorant receptor agonist call,UniProt Q8VG53,inactive
same,odorant receptor agonist call,UniProt Q8VG64,inactive
same,odorant receptor agonist call,UniProt Q8VGB9,inactive
c1ccc2ncccc2c1,odorant receptor agonist call,UniProt Q8VFP5,inactive
same,odorant receptor agonist call,UniProt Q8VG01,inactive
same,odorant receptor agonist call,UniProt Q8VG27,inactive
same,odorant receptor agonist call,UniProt Q8VG53,inactive
same,odorant receptor agonist call,UniProt Q8VG64,inactive
same,odorant receptor agonist call,UniProt Q8VGB9,inactive
C=C(C)C1CC=C(C)CC1 (stereo not drawn),odorant receptor agonist call,UniProt Q8VFP5,inactive
same,odorant receptor agonist call,UniProt Q8VG01,inactive
same,odorant receptor agonist call,UniProt Q8VG27,inactive
same,odorant receptor agonist call,UniProt Q8VG53,inactive
same,odorant receptor agonist call,UniProt Q8VG64,inactive
same,odorant receptor agonist call,UniProt Q8VGB9,inactive
CCc1occc(=O)c1O,odorant receptor agonist call,UniProt Q8VFP5,inactive
same,odorant receptor agonist call,UniProt Q8VG01,inactive
same,odorant receptor agonist call,UniProt Q8VG27,inactive
same,odorant receptor agonist call,UniProt Q8VG53,inactive
same,odorant receptor agonist call,UniProt Q8VG64,inactive
same,odorant receptor agonist call,UniProt Q8VGB9,inactive
CC=CC(=O)C1=C(C)CCCC1(C)C,odorant receptor agonist call,UniProt Q8VFP5,inactive
same,odorant receptor agonist call,UniProt Q8VG01,inactive
same,odorant receptor agonist call,UniProt Q8VG27,inactive
same,odorant receptor agonist call,UniProt Q8VG53,inactive
same,odorant receptor agonist call,UniProt Q8VG64,inactive
same,odorant receptor agonist call,UniProt Q8VGB9,inactive
O=C(O)CCCCBr,odorant receptor agonist call,UniProt Q8VG28,inactive
O=C(O)CCCCCC(=O)O,odorant receptor agonist call,UniProt Q8VG28,inactive
CC(=O)C=CC1=C(C)CCCC1(C)C,odorant receptor agonist call,UniProt Q8VFP5,inactive
same,odorant receptor agonist call,UniProt Q8VG01,inactive
same,odorant receptor agonist call,UniProt Q8VG27,inactive
same,odorant receptor agonist call,UniProt Q8VG53,inactive
same,odorant receptor agonist call,UniProt Q8VG64,inactive
same,odorant receptor agonist call,UniProt Q8VGB9,inactive
CCCCCCCOC(=O)C(C)C,odorant receptor agonist call,UniProt Q8VFP5,inactive
same,odorant receptor agonist call,UniProt Q8VG01,inactive
same,odorant receptor agonist call,UniProt Q8VG27,inactive
same,odorant receptor agonist call,UniProt Q8VG53,inactive
same,odorant receptor agonist call,UniProt Q8VG64,inactive
same,odorant receptor agonist call,UniProt Q8VGB9,inactive
CCCC(C)=O,odorant receptor agonist call,UniProt Q8VFZ6,inactive
same,odorant receptor agonist call,UniProt Q8VG01,inactive
same,odorant receptor agonist call,UniProt Q8VG22,inactive
same,odorant receptor agonist call,UniProt Q8VG26,inactive
same,odorant receptor agonist call,UniProt Q8VG28,inactive
same,odorant receptor agonist call,UniProt Q8VG49,inactive
same,odorant receptor agonist call,UniProt Q8VG77,inactive
same,odorant receptor agonist call,UniProt Q8VG96,inactive
CC(C)CS,odorant receptor agonist call,UniProt Q8VFP5,inactive
same,odorant receptor agonist call,UniProt Q8VG01,inactive
same,odorant receptor agonist call,UniProt Q8VG27,inactive
same,odorant receptor agonist call,UniProt Q8VG53,inactive
same,odorant receptor agonist call,UniProt Q8VG64,inactive
same,odorant receptor agonist call,UniProt Q8VGB9,inactive

# Reference: the M2OR odorant receptor database
